Compound activity from PubChem BioAssay.
PGC1a acetyl inh – lowers PGC1a acetylation signal in U2OS cells. AlphaScreen anti-acetyl-lysine; with virally co-expressed GCN5 acetyltransferase. inhibition, % at 15.6 µM. 350,000 tested, 0.17% active;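 active = every replicate shows inhibition of at least 40%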;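 note: 0% = neutral control wells and 100% = positive control wells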
FGF22 binding – shifts melting point of recombinant human FGF22 | 340,000 tested, 1.5% active | Q9HCT0 | recombinant FGF22 thermal shift, SYPRO orange fluorescence; percent of sucrose octasulfate shift, DMSO zero | activity (Tm shift, normalised), % at 9.99 µM | AID 651658;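 active = mean Tm shift, scaled 0 neutral to 100 positive control, at about 1.3% or above, every replicate too, limit read from the data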
Target sequence (Q9HCT0 whole entry, looked up): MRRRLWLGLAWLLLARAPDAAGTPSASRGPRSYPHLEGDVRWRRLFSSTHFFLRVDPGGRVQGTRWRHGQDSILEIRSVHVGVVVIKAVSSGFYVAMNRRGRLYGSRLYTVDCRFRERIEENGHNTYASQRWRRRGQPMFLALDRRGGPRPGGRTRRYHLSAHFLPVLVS
EWS-Fli block – inhibitors of EWS/Fli oncoprotein transcriptional activity; inhibition, % at 12.6 µM; 350,000 tested, 0.67% active; A673 NR0B1-luciferase reporter, viability-normalised;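 active = mean inhibition of at least 50% after viability correction, with every replicate also passing that limit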;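 note: firefly luciferase signal divided by Alamar Blue viability fluorescence both relative to DMSO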
Env fusion inh – blocks HIV Env-driven cell-cell fusion; HeLa-JRFL Env/CEM21 cell fusion, luciferase; inhibition, % at 12.3 µM; 360,000 tested, 1.1% active;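 active = mean replicate inhibition score of at least 50 and every replicate individually at or above 50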;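 note: 0% = plate neutral controls and 100% = maraviroc near 300 nM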
FN deposition inh – fibronectin deposition inhibition; AH1F fibroblasts, Alexa488-fibronectin deposition fluorescence, overnight; inhibition, % at 12.6 µM; 350,000 tested, 0.086% active; AID 743247;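 active = mean inhibition across replicates of 30% or more, regardless of how many single replicates reach that level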;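 note: positive control wells lacked labelled fibronectin entirely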
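Material: AH1F fibroblast monolayer depositing Alexa488-labelled fibronectin into matrix | Input: 10000 AH1F cells/well | Medium: DMEM plus 2% serum, read in PBS | Reagent: Alexa488-fibronectin, 24 nM final in well | Compound dosing: One dose per compound, pinned | Schedule: 1 h adhesion, overnight exposure | Measured by: Fluorescence at 485 nm excitation, 525 nm emission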
PAX8 inh HTS – inhibitors of PAX8 transcriptional activity in RMG-I cells; RMG-I TPO-luciferase reporter, SteadyGlo, 24 h; 360,000 tested, 1.2% active; inhibition, % at 12.6 µM; AID 652154;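 active = mean replicate inhibition at least 60% with every replicate also reaching 60%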;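 note: luciferase light reporting Pax8 driven TPO promoter activity; plate controls were median of neutral control wells for no effect and mitoxantrone controls for full effect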
* hit, by the source's call; nt = no result shown; ! = repeats disagree; [ ] = another dose, or the depositor's remark. Hits are enriched below; roughly 3.1% of the tested compounds scored in any of these assays.

SMILES | PGC1a acetyl inh | FGF22 binding | EWS-Fli block | Env fusion inh | FN deposition inh | PAX8 inh HTS
COCC(=O)Nc1ccc2c(c1)OC[C@@H](C)N(C(=O)c1ccccc1F)C[C@@H](C)[C@@H](OC)CN(C)C2=O | 5 | 0 | -2 | nt | -5 | nt
C[C@@H]1CCCCO[C@H](CN(C)Cc2ccc(C(F)(F)F)cc2)[C@H](C)CN([C@H](C)CO)C(=O)c2cc(NC(=O)Nc3ccc4c(c3)OCO4)ccc2O1 | -10 | 0 | 8 | 39[16.7 µM] | nt | 67*
Cc1ccc(/C=C2\SC(N3CCCC3)=NC2=O)cc1 | nt | 0 | -18 | -17 | 4 | -46
COc1ccc(S(=O)(=O)N(C)C[C@H]2Oc3ccc(NC(=O)Nc4ccc5c(c4)OCO5)cc3CC(=O)N([C@H](C)CO)C[C@@H]2C)cc1 | -2 | 0 | -2 | -16[16.7 µM] | nt | -16
COc1ccc(NC(=O)Nc2ccc3c(c2)C(=O)N([C@@H](C)CO)C[C@H](C)[C@H](CN(C)S(=O)(=O)c2ccc(OC)cc2)O3)cc1 | -9 | 0 | 20 | 83*[16.7 µM] | nt | 13
C[C@@H]1CCCCO[C@H](CN(C)S(=O)(=O)c2ccccc2)[C@H](C)CN([C@H](C)CO)C(=O)c2cc(NC(=O)Nc3ccc(C(F)(F)F)cc3)ccc2O1 | 3 | 0 | 4 | 20[16.7 µM] | 6 | 52
O=C(CSc1nc2ncc(Cl)cc2[nH]1)c1c[nH]c2ccccc12 | 4 | 0 | 5 | -18 | 33* | 22
Cc1cc(NC(=O)c2noc3c2CCc2ccccc2-3)no1 | 7 | 0 | -10 | 1 | -13 | 1
COc1ccccc1-n1c(-c2ccccc2)c[nH]c1=S | 9 | 0 | 0 | 20 | 4 | 0
Cc1cccc(N2CN(Cc3ccco3)CNC2=S)c1C | 1 | nt | nt | -50 | nt | -7
C[C@H]1CCCCO[C@H](CN(C)C(=O)NC2CCCCC2)[C@@H](C)CN([C@@H](C)CO)C(=O)c2cc(NS(=O)(=O)c3ccc(Cl)cc3)ccc2O1 | 16 | 0 | 11 | 1[16.7 µM] | -5 | 71*
Cn1nnnc1SCC(=O)N(C1CCCCC1)C1CCS(=O)(=O)C1 (stereo unspecified) | -4 | 43* | -5 | 17 | nt | -15
O=C1[C@H](Cc2ccccc2)NCCCC[C@H](c2ccc(Cl)cc2)N1Cc1ccc(Cl)cc1 | -1 | 0 | -2 | 66* | -6 | 20
C/C=C/c1ccc([C@@H]2[C@@H](CO)N(C(C)=O)C23CN(C(=O)c2cnccn2)C3)cc1 | 6 | 0 | 0 | nt | nt | nt
Cc1ccc(/C=C/S(=O)(=O)NCC(=O)O)cc1 | 6 | 43* | -1 | 6 | 0 | -8
C[C@@H]1CN([C@H](C)CO)C(=O)c2cc(NC(=O)Nc3ccc(C(F)(F)F)cc3)ccc2O[C@H]1CN(C)C(=O)NC1CCCCC1 | 1 | 0 | 5 | nt | nt | 23
Cc1ccc(S(=O)(=O)N2CCCOC2CNC(=O)C(=O)NCCC2=CCCCC2)cc1 (stereo unspecified) | nt | nt | nt | 60* | 8 | 17
C[C@H](CO)N1C[C@H](C)[C@H](CN(C)Cc2cccc(F)c2)Oc2ncc(C#CCc3ccccc3)cc2C1=O | 4 | 0 | 12 | nt | -10 | nt
COc1ccc(N2CC(C(=O)N/N=C/c3ccc(C)cc3)CC2=O)cc1 (stereo unspecified) | 3 | 0 | 60* | 18 | -7 | 20
C[C@@H]1CN([C@H](C)CO)C(=O)c2cc(NS(=O)(=O)c3cn(C)cn3)ccc2O[C@H]1CN(C)S(=O)(=O)c1ccc(F)cc1 | 0 | 0 | -2 | nt | -2 | nt
Cn1nnnc1SCC(=O)Nc1ncc(C(F)(F)F)cc1Cl | 12 | 43* | -4 | -23 | -3 | -8
COc1ccc(/C=C2\SC(=O)N(CC(=O)Nc3cccc(C)c3)C2=O)cc1O | -6 | 0 | 72* | -8 | 4 | -11
C[C@@H]1CN([C@H](C)CO)S(=O)(=O)c2ccc(C#C[C@@H](C)O)cc2O[C@H]1CN(C)C(=O)C1CC1 | 6 | 0 | -2 | -16[16.7 µM] | -6 | nt
CCC(=O)N1C[C@@H](O)COC[C@@H]2O[C@H](CC(=O)N3CCCCC3)CC[C@H]21 | 1 | 0 | -10 | -16[16.7 µM] | -9 | -6
CC(=O)CSc1ccc(-c2nc3cc(C)c(C)cc3[nH]2)cn1 | nt | 0 | 69* | 51 | -1 | 69*
SMILES | PGC1a acetyl inh | FGF22 binding | EWS-Fli block | Env fusion inh | FN deposition inh | PAX8 inh HTS
CCC1(O)C(=O)OCc2c1cc1n(c2=O)Cc2cc3cc(O)ccc3nc2-1 (stereo unspecified) | 34 | 0 | 56* | nt | nt | nt
CNC(=O)C[C@H]1CC[C@H]2[C@H](COc3ccc(NC(=O)c4ccccc4Cl)cc3C(=O)N2C)O1 | -1 | 0 | 6 | -10[16.7 µM] | -6 | -17
CCN(CC)S(=O)(=O)c1ccc(N2CCOCC2)c(NC(=O)c2cc(-c3ccccn3)nc3ccccc23)c1 | nt | 0 | 14 | 26 | nt | 78*
O=C1/C(=C/c2ccncc2)CCC/C1=C\c1ccncc1 | 78* | 0 | 71* | 89* | 1 | 71*
O=C(/C=C/c1cccs1)N1CCC2(CC1)Oc1ccc(Cl)cc1C(=O)C21CC(c2cccnc2)=NO1 (stereo unspecified) | -3 | 0 | 10 | -121 | 31* | 34
C[C@H](CO)N1C[C@H](C)[C@H](CN(C)Cc2cccc(F)c2)Oc2ncc(C#C[C@@H](C)O)cc2C1=O | -5 | 0 | 8 | 16[16.7 µM] | -2 | nt
CCC1=NN(C(=O)Cc2ccc(OC)cc2)C(O)(C(F)(F)F)C1 (stereo unspecified) | 6 | 0 | -9 | nt | nt | nt
C[C@H](CO)N1C[C@H](C)[C@H](CN(C)S(=O)(=O)c2cccc(F)c2)Oc2cc(Br)ccc2S1(=O)=O | 8 | 0 | 23 | 78*![16.7 µM] | 4 | -10
CC(C)OC(=O)N(C)C[C@H]1OCc2ccccc2-c2ccccc2C(=O)N([C@H](C)CO)C[C@H]1C | -7 | 0 | -5 | 11[16.7 µM] | -6 | -5
Fc1ccc(-c2nnc3ccccn23)cc1 | 2 | 43* | -1 | 22 | -3 | 12
Cc1c(-n2c(SCC(C)C)nc3ccccc3c2=O)c(=O)n(-c2ccccc2)n1C | -10 | 0 | 2 | -12 | 14 | 5
C[C@@H]1CN([C@@H](C)CO)S(=O)(=O)c2ccc(C#CC3CCCC3)cc2O[C@@H]1CN(C)Cc1cccnc1 | -9 | 0 | 12 | 2[16.7 µM] | 6 | 18
O=C1NC[C@H](CCCCN2C[C@H](Cc3ccccc3)N(Cc3ccccc3)C(=O)C2=O)N(CC2CCCCC2)C1=O | nt | 1 | -4 | 2 | 5 | 1
CC(=O)c1ccc(N2CCN(C(=O)c3cc4c(-c5ccccc5F)nn(C)c4s3)CC2)cc1 | nt | 0 | 10 | 66* | 0 | 19
Cc1ccc(N/C(N)=N/c2nc(CSc3nnc(C)s3)cc(=O)[nH]2)c(C)c1 | 3 | 0 | 69* | -146 | nt | 32
O=C(Nc1ccccc1)c1nc[nH]c1C(=O)NCCCCCCNC(=O)c1[nH]cnc1C(=O)Nc1ccccc1 | 9 | 0 | 20 | 57* | 12 | -5
CC(Oc1ccccc1)c1ccnc2nc(N3CCOCC3)nn12 (stereo unspecified) | 6 | 43* | -5 | 30 | 1 | -18
Cc1cc(=O)oc2cc(OC(=O)c3cncc(Br)c3)ccc12 | nt | 44* | -1 | 28 | -3 | -23
COCc1c(C#N)c(NCc2cc(OC)c(OC)c(OC)c2)nc(C)c1[N+](=O)[O-] | nt | 0 | 31 | 57* | 2 | -1
